Measurements reported in ChEMBL document CHEMBL5543124, “Lead Compound Development of SRC-3 Inhibitors with Improved Pharmacokinetic Properties and Anticancer Efficacy” (J Med Chem, 2024).
pEC50, pIC50: −log10 of the molar value. Active and inactive are the calls of the source. The rule behind the calls is not given here.

Experiments:
Endothelin-1 receptor = molecular target: T1, Endothelin-1 receptor (Homo sapiens, UniProt P25101); assay: Agonist activity at EDNRA (unknown origin) by calcium flux assay; assay type: toxicity
T1 sequence (P25101 whole entry): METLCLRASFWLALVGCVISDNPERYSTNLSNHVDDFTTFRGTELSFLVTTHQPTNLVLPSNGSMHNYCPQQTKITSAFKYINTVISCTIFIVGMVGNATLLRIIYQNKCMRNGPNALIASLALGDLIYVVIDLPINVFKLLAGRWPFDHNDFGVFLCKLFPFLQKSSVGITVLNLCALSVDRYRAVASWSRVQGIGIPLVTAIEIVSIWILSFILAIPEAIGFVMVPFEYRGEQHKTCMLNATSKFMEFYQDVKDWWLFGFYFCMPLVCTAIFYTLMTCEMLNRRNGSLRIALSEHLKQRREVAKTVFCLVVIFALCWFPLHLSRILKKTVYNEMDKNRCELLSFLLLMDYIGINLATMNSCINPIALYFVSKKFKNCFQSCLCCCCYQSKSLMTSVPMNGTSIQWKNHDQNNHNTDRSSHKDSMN
Outline: (§1)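 Tested in a commercial off-target safety screening panel of 78 targets. Values reported as RC50, taken as IC50 except for agonist mode, where RC50 is EC50.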

[1] = Cytotoxicity against human MPANC96 cells assessed as inhibition of cell growth incubated for 72 hrs by MTT assay; assay type: functional, cell-based; conditions: MPANC96, 72 h
Outline: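 Cells seeded and grown to 70–80% confluence, then exposed for 72 h to a titration series (0.2–1000 nM). Viability read by MTT relative to untreated cells, with 6 replicates per concentration. IC50 fitted with a Hill-slope model.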

[2] = molecular target: Nuclear receptor coactivator 3 (Homo sapiens) (UniProt Q9Y6Q9); assay: Inhibition of recombinant His-tagged SRC-3 (unknown origin) expressed in baculovirus assessed as reduction in recruitment of p300 in ER complex at 0.15 uM incubated for 30 mins by pull-down based western blotting analysis
Chain of Nuclear receptor coactivator 3 (Homo sapiens) (Q9Y6Q9 2-1424 limits assumed): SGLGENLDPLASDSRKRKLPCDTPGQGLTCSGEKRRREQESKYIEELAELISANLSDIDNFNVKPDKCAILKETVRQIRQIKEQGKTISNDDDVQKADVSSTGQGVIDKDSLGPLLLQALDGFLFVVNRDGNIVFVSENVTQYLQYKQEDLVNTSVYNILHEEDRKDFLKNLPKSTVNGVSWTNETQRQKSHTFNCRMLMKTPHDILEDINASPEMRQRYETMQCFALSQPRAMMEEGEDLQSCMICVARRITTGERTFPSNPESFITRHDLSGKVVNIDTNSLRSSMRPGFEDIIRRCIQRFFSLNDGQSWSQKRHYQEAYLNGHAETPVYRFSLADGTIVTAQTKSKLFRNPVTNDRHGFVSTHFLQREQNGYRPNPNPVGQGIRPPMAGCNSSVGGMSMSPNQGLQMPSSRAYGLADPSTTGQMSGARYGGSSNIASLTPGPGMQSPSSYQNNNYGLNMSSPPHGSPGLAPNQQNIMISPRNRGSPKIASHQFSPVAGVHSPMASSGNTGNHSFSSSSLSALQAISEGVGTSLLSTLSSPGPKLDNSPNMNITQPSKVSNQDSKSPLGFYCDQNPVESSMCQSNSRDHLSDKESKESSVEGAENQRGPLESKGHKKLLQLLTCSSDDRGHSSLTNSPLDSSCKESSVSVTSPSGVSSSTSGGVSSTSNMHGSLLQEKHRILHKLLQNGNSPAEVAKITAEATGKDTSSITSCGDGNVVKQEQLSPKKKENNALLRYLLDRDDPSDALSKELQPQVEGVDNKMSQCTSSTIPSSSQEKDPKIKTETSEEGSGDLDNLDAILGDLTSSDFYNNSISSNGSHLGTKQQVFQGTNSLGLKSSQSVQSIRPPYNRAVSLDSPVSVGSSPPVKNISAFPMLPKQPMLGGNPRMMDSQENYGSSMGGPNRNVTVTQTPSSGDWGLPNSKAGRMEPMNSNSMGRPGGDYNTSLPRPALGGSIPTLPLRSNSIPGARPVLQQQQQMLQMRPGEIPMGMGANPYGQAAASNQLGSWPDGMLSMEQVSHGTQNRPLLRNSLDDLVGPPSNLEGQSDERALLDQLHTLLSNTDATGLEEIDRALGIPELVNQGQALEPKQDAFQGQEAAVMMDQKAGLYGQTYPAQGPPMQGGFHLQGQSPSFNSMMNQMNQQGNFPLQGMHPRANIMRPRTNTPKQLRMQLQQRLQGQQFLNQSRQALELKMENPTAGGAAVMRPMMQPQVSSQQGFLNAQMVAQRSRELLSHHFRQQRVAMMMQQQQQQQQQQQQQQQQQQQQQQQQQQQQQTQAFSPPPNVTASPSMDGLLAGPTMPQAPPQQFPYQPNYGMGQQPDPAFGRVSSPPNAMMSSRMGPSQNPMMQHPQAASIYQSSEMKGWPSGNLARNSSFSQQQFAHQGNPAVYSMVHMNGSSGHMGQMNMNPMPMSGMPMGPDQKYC
Outline: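 Purified baculovirus-expressed His-SRC-3-flag (0.1 μg) preincubated with compound or vehicle for 30 min on ice. Then 0.1 μg recombinant ERα and His-p300 plus ERE-containing DNA oligo and 1 μM 17β-estradiol added, 1 h on ice. ER complexes immunoprecipitated with anti-ERα antibody; SRC-3 and p300 detected by western blot.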

[3] = molecular target: Prostaglandin G/H synthase 1 (Homo sapiens, UniProt P23219); assay: Inhibition of COX1 (unknown origin); assay type: toxicity; outline: as §1
Chain of Prostaglandin G/H synthase 1 (P23219 whole entry): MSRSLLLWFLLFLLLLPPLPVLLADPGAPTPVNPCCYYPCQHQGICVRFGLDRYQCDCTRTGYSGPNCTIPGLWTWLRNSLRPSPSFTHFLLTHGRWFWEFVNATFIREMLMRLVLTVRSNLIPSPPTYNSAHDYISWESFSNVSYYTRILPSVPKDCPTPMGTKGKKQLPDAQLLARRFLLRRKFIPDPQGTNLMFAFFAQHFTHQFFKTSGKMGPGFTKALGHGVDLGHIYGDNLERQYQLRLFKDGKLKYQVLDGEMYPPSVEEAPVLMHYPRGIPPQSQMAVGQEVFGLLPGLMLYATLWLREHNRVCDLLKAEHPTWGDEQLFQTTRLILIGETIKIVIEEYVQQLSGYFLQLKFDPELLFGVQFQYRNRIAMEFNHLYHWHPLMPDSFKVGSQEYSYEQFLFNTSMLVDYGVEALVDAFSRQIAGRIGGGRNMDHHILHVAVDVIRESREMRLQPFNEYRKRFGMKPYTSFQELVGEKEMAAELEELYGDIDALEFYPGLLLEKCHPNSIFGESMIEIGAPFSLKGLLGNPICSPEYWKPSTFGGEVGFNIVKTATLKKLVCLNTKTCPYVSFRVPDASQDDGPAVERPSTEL

Panc-1-Luc = assay: Antitumor activity against human Panc-1-Luc cells orthotopically xenografted in SCID mouse assessed as reduction in tumor growth at 10 mg/kg,ip administration once daily for 63 days; assay type: functional, organism-based; conditions: time 63.0 day
Outline: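 Panc-1-Luc cells (0.5×10^6) implanted orthotopically in pancreas of male SCID mice (8 weeks). Mice randomized by luciferase imaging (n = 5/group); from day 8 given 10 mg/kg or vehicle daily. Tumor measured weekly by luciferase imaging and calipers (length × width²/2), body weight weekly; tumors harvested at day 63.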

[4] = Cmax in CD-1 mouse at 10 mg/kg,po administration measured upto 48 hrs by LC-MS/MS analysis; assay type: ADME, organism-based; conditions: in vivo
Outline: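 Oral gavage in ICR male mice (n = 3); dosing solution 1 mg/mL in 20% DMSO, 16% PEG, 4% dextrose in PBS. Tail-vein blood (10 μL) taken at 15, 30 min and 1, 2, 4, 8, 24, 48 h. Plasma quantified by LC-MS/MS against a 0.5–1000 ng/mL calibration; parameters from a non-compartmental extravascular model.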

[5] = Toxicity in SCID mouse orthotopically xenografted with human Panc-1-Luc cells assessed as change in body weight at 10 mg/kg,ip administration once daily for 63 days; assay type: organism-based; conditions: in vivo, 1512 h, time 63 day
Outline: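 Male SCID mice (8 weeks) received orthotopic pancreatic implants of Panc-1-Luc cells (0.5×10^6 per mouse). Mice randomized by luciferase imaging (n=5 per group). From day 8, dosed 10 mg/kg i.p. or solvent vehicle once daily. Body weight recorded weekly; mice euthanized at day 63.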

[6] = Cmax in CD-1 mouse at 1 mg/kg,iv administration measured upto 48 hrs by LC-MS/MS analysis; assay type: ADME, organism-based; conditions: in vivo
Outline: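 Single intravenous bolus in ICR male mice (n = 3, 6 weeks); dosing solution 0.5 mg/mL in 20% DMSO, 16% PEG, 4% dextrose in PBS. Tail-vein blood (10 μL) taken at 2, 5, 15, 30 min and 1, 2, 4, 8, 24, 48 h. Plasma quantified by LC-MS/MS against a 0.5–1000 ng/mL calibration; parameters from non-compartmental analysis.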

[7] = molecular target: Voltage-gated inwardly rectifying potassium channel KCNH2 (Homo sapiens, UniProt Q12809); assay: Inhibition of hERG transfected in HEK293 cells at 10 uM by patch clamp assay; assay type: toxicity, cell-based; conditions: hek293, 10 µM
Chain of Voltage-gated inwardly rectifying potassium channel KCNH2 (Q12809 whole entry): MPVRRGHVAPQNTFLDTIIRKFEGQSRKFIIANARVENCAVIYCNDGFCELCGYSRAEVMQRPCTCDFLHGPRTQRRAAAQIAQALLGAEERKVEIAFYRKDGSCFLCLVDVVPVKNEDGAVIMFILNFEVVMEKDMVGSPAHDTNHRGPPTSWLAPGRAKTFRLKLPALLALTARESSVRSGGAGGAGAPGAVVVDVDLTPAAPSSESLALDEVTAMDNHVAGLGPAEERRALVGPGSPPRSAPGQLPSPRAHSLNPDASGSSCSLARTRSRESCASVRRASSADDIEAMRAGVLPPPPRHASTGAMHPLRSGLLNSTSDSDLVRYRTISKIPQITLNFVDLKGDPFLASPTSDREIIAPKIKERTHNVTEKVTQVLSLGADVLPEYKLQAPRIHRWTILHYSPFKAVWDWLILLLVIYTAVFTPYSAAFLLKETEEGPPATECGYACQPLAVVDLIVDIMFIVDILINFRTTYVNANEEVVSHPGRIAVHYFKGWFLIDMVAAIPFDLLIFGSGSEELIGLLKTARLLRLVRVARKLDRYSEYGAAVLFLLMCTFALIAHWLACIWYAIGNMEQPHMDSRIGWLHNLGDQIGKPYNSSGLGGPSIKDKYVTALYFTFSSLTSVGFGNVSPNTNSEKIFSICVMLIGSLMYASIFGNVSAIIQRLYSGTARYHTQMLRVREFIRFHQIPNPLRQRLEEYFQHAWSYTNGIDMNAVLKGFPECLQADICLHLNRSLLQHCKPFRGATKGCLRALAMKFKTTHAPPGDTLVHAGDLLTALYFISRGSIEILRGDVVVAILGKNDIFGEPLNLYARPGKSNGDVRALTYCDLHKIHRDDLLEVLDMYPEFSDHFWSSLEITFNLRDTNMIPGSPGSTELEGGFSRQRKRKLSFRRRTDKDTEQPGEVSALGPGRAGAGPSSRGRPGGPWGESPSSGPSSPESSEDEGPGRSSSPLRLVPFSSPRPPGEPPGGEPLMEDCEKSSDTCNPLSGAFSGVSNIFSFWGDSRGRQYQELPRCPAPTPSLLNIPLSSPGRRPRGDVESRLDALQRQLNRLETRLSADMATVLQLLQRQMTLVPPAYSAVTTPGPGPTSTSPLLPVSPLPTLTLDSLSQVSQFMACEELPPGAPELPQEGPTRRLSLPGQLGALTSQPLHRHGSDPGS

[8] = Stability in CD-1 mouse plasma at 37.7 micromol/kg,ip administration measured after 22 hrs by LC-MS/MS analysis; assay type: ADME, cell-free; conditions: at 37.7 µmol/kg
Outline: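 Female CD-1 mice (n=3) dosed i.p. at 37.7 μmol/kg (equimolar across compounds). Blood (20 μL) drawn at 0.25, 5 and 22 h and processed to plasma. Drug levels quantified by LC-MS/MS.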

MDA-PCa-118b = assay: Antitumor activity against patient derived MDA-PCa-118b cells xenografted in SCID mouse assessed as reduction in tumor burden in femur at 10 mg/kg,ip administration measured after 4 weeks by CT imaging analysis; assay type: functional, organism-based; conditions: Homo sapiens
Outline: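 AR-PDX 118b cells (1×10^5) injected via intra-femoral artery in male SCID mice (8–9 weeks). After 2 weeks, 10 mg/kg/day ip or vehicle for 4 weeks (n = 9/group). X-ray imaging every two weeks. At the end, femurs CT-scanned (5 per group) with 3D-reconstruction tumor size, and H&E histology used for tumor/femur area ratio.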

## C/C(=N\N=c1/[nH]c2cc(F)c(F)cc2n1C)c1ccc(F)cn1
Endothelin-1 receptor
  pEC50: 5.19
[1]
  pIC50: 7.55
[2]
  inhibition: Active
[3]
  pIC50: 5.51
Panc-1-Luc
  Activity: Active
[4]
  Cmax: 217 ng/mL
[5]
  Activity: Non-Toxic
[6]
  Cmax: 1066 ng/mL
[7]
  inhibition (INH): Active
[8]
  Stability: Stable
MDA-PCa-118b
  Activity: Active
